# Screening results: PubChem, several laboratories
# APOBEC3A inh = APOBEC3A ssDNA deaminase inhibitors, primary screen, selectivity assay for APOBEC3G inhibitor project, biochemical, FAM/TAMRA oligo cleavage fluorescence | recombinant A3A, FAM/TAMRA ssDNA deamination fluorescence | inhibition, % at 20 µM | 330,000 tested, 0.41% active | AID 493011, 2011;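 active = at least 40% inhibition at 20 µM here, with at most 30% in a related deaminase screen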;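 note: plate controls were A3A with DMSO for no effect and wells lacking A3A enzyme for full effect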
# Target sequence (P31941 whole entry, looked up): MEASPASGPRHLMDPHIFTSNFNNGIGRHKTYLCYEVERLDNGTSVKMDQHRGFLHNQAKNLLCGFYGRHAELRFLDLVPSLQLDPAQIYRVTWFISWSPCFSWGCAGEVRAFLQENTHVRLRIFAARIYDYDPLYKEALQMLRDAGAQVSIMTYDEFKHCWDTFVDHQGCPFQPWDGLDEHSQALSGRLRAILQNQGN
# Statin myotox sup = suppressors of statin myotoxicity in C2C12 myotubes, primary screen, cell-based, single point, plate reader | C2C12 myotubes + simvastatin, ATP luminescence, 48 h; scaled: DMSO 0, geranylgeraniol control 100 | rescue of ATP level, % at 7.49 µM | 330,000 tested, 0.78% active;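 active = mean ATP rescue above about 67%, or every replicate alone reaching that limit, limit read from the data, passing the limit was not always enough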;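 note: myotubes were challenged with 10 µM simvastatin during compound exposure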
# ASAP1 GAP inh = inhibitors of human ASAP1 ArfGAP activity, primary screen, biochemical, fluorescence polarization | AID 624377, 2012 | 360,000 tested, 0.19% active | inhibition, % at 16.5 µM | Arf-GAP with SH3 domain, ANK repeat and PH domain-containing protein 1 (Homo sapiens), … | ASAP1-stimulated ARF1 GTP hydrolysis, GDP FP detection; in the data active = inhibition above about 25%;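 note: 0% = vehicle with enzyme and substrate and 100% = no enzyme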
# APOBEC3G inh = APOBEC3G DNA deaminase inhibitors, primary screen, biochemical, fluorescence, single-stranded DNA substrate, uHTS | AID 493012, 2011 | recombinant A3G, ssDNA deamination FAM/TAMRA fluorescence | inhibition, % at 20 µM | DNA dC->dU-editing enzyme APOBEC-3G (Homo sapiens), Q9HC16 | 330,000 tested, 0.28% active;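 active = inhibition of at least 40% at 20 µM, with no more than 30% in the related APOBEC3A deaminase screen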;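 note: plate controls were DMSO wells with A3G for no effect and wells lacking A3G enzyme for full effect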
# Target sequence (Q9HC16 whole entry, looked up): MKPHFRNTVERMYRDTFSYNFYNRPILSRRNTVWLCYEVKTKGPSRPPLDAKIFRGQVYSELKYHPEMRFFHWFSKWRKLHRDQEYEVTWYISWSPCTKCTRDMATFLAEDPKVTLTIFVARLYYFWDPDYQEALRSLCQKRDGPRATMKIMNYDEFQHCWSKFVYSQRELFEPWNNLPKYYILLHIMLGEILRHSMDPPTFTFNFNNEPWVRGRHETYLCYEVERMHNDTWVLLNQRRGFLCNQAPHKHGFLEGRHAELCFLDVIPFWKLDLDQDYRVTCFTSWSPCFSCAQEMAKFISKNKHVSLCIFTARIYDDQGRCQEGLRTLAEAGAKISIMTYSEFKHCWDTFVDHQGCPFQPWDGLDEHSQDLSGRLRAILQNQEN
# ARFGAP1 inhibitor = inhibitors of rat ARFGAP1 GAP activity, primary screen, biochemical, fluorescence polarization, GDP tracer. inhibition, % at 16.5 µM. Arfgap1-stimulated ARF1 GTP hydrolysis, GDP FP detection. 360,000 tested, 0.26% active. ADP-ribosylation factor GTPase-activating protein 1 (Rattus norvegicus), Q62848;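 active = inhibition above a per-plate limit, mean inhibition of low control wells plus 3 SD, cut at about 25% in these data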;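 note: 0% = DMSO wells with enzyme and 100% = wells lacking Arfgap1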
#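 System: truncated rat Arfgap1 GAP domain / Benchmarks: high control wells lacking Arfgap1, low control full reaction with DMSO / Times: compound-enzyme preincubation 20 min, reaction 120 min, detection 60 min, 25 °C / Repeats: one replicate per compound / Also added: human ARF1(Δ1-17)-GTP substrate / Measured by: Tracer-displacement fluorescence polarization with EDTA stop, 620/688 nm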
# Mot1-301 SUMO = yeast Mot1-301 growth rescue at high temperature, primary screen, SUMOylation pathway inhibitor project, S. cerevisiae, ATP luminescence, 38.5C; S. cerevisiae Mot1-301 growth rescue; percent above DMSO median, 100 means doubled; 320,000 tested, 1% active; growth rescue, % at 18.8 µM;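 active = every valid replicate shows activation above 250% relative to neutral control wells; inactive = the rest, any valid replicate at or below 250%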;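 note: OY570 slx delta 5 strain wells were the positive control but not used for scaling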
# A3G conf = APOBEC3G deaminase inhibitor retest, confirmation, biochemical, fluorescence, single-stranded DNA substrate, single concentration; shares compounds with APOBEC3G inh; recombinant A3G ssDNA deaminase, UDG/FAM-TAMRA fluorescence; inhibition, % at 20 µM; 890 tested, 72% active; AID 493152, 2011;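 active = inhibition reaching a set limit in any replicate at 20 µM, the limit being 80% of the first screen's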
# UDG ctr A3G = E. coli UDG inhibitors, confirmation, counter-screen for APOBEC3G inhibitor project, biochemical, single concentration, fluorescence, FAM/TAMRA oligo | shares compounds with APOBEC3G inh | inhibition, % at 20 µM | 710 tested, under 10 active | UDG counterscreen | AID 504715, 2011;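 active = compounds giving 40% or more inhibition at 20 µM in any one of the three replicates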;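 note: plate controls were DMSO wells with UDG and oligo for no effect and DMSO wells lacking both for full effect; inhibitors lower the FAM signal released by uracil excision and alkaline cleavage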
# Numbers without * were called inactive; / = no result shown. This is a sample that favours compounds with a hit; in the whole collection about 2.1% have one here.
SMILES,APOBEC3A inh,Statin myotox sup,ASAP1 GAP inh,APOBEC3G inh,ARFGAP1 inhibitor,Mot1-301 SUMO,A3G conf,UDG ctr A3G
CC1(C)Cc2c(sc3ncn4c(=S)[nH]nc4c23)CO1,0,/,-6,42*,-4,3,74*,-3
C=C(C)Cn1c(-c2cccc([N+](=O)[O-])c2)n[nH]c1=S,-7,/,2,44*,6,/,75*,3
CCOc1ccc2ncc(S(=O)(=O)c3ccccc3)c(N3CCN(c4ccccc4)CC3)c2c1,-2,18,-7,-8,-9,-4,/,/
CC(C)(C)NC(=O)Cn1nc(C(F)(F)F)c2c1CCCC2,0,/,-1,-4,-1,5,/,/
Cc1ccc(S(=O)(=O)N(C)C[C@@H]2Oc3ccc(NC(=O)C4CC4)cc3CC(=O)N([C@H](C)CO)C[C@@H]2C)cc1,/,-10,/,/,/,/,/,/
CCC(=O)Nc1ccc2c(c1)C(=O)N(C)C[C@H](OC)[C@H](C)CN(C(=O)COC)[C@H](C)CO2,/,0,/,/,/,/,/,/
COc1ccc(/C=N/n2c(-c3n[nH]c4c3CCC4)n[nH]c2=S)c(OC)c1OC,-5,/,-4,49*,4,-13,82*,-3
O=S(=O)(c1ccc(N2CCN(CCO)CC2)nc1)N1CCCCC1,4,14,-14,42*,-7,9,0,/
COc1ccc(NC(=O)Nc2ccc3c(c2)[C@@H]2C[C@@H](CC(=O)NC4CCCC4)O[C@@H](CO)[C@@H]2O3)cc1,/,3,/,/,/,/,/,/
CCCC(=O)Nc1ccc2c(c1)C(=O)N(C)[C@H]1CC[C@H](CC(=O)O)O[C@H]1CO2,/,-10,/,/,/,/,/,/
Cc1ccc(OC(=O)c2sc(Cl)nc2C)cc1C,0,/,-11,54*,2,-1,-1,-1
CN1CCCC(OC(=O)c2cc(Cl)ccc2Cl)C1 (centres undefined),3,-6,-6,1,-6,6,/,/
CC(=O)c1cc(Cl)ccc1OC(=O)c1ccco1,-1,1,-6,-4,5,6,/,/
CC1(C)Cc2c(c(N3CCOCC3)nc3sc(C(=O)N4CCCCC4)c(N)c23)CO1,0,4,-11,47*,-5,/,28*,4
CNC(=O)C[C@H]1CC[C@@H]2[C@H](COc3ccc(NC(=O)c4cccs4)cc3C(=O)N2C)O1,/,-5,/,/,/,/,/,/
O=C(Nc1nnc(-c2ccco2)s1)C1CCCCC1,-2,0,10,56*,-1,7,-3,1
CC(C)(O)C1Cc2cc(/C=C/C(=O)O)c(O)cc2O1 (centres undefined),0,/,12,82*,0,/,94*,-2
NC(=O)CSc1nc2cc(S(=O)(=O)N3CCOCC3)ccc2o1,3,-1,0,43*,-2,2,24*,-2
C[C@@H]1CCCCO[C@H](CN(C)C(=O)Nc2ccc(F)cc2)[C@H](C)CN([C@@H](C)CO)C(=O)c2cc(NC(=O)Nc3cccc4ccccc34)ccc2O1,/,21,/,/,/,/,/,/
CO[C@H]1CN(C)C(=O)c2ccc(NC(=O)C3CCCCC3)cc2OC[C@@H](C)NC[C@@H]1C,/,2,/,/,/,/,/,/
S=c1[nH]c2cc(Br)cnc2[nH]1,1,/,-12,56*,0,-22,68*,-4
COC(=O)/C=c1/sc2nc3ccccc3n2c1=O,1,-6,14,73*,-2,-32,75*,-3
COCc1cc(C)nc(SCc2ccccc2)c1C#N,-7,2,4,-5,-10,-14,/,/
Cc1cc(-c2n[nH]c(=S)n2/N=C/c2ccc(C)o2)n[nH]1,-5,/,7,40*,-8,-24,84*,-5
Cc1ccc(S(=O)(=O)NNc2ccccc2)cc1,4,/,/,68*,/,58,66*,/
SMILES,APOBEC3A inh,Statin myotox sup,ASAP1 GAP inh,APOBEC3G inh,ARFGAP1 inhibitor,Mot1-301 SUMO,A3G conf,UDG ctr A3G
COc1ccc(NC(=S)c2ccc3ccccc3n2)cc1,-1,-23,/,62*,/,221,62*,-4
CCc1ccc(-c2nn(-c3ccccc3)cc2C2SCC(=O)N2Cc2ccco2)cc1 (centres undefined),4,/,8,0,-7,-11,/,/
O=C(/C=C/N1CCOCC1)c1cc2ccccc2o1,-6,/,-2,-8,4,-1,/,/
CN1c2ccc(-c3ccc(F)cc3)cc2[C@H]2[C@H](CCN2C(=O)c2cccnc2)[C@@H]1CO,/,-9,/,/,/,/,/,/
COCCn1c(SCC(=O)N2CCCc3ccccc32)nc2c(c1=O)SC(C)C2 (centres undefined),-1,-2,-2,82*,-2,-8,-4,0
C[C@@H]1CN([C@@H](C)CO)C(=O)c2cc(NC(=O)C3CCCCC3)ccc2O[C@H]1CN(C)Cc1ccncc1,/,-2,/,/,/,/,/,/
Cc1cc(C(=O)N2CCN(S(=O)(=O)c3ccccc3C#N)CC2)c(C)o1,0,5,-3,-7,8,16,/,/
Cc1ccc(CCNC(=O)C2CCCN(c3ncnc4c3nc3n4CCCCC3)C2)cc1 (centres undefined),-3,15,6,-3,-2,-15,/,/
Cn1c(-c2cc(Br)ccc2O)n[nH]c1=S,-5,16,1,48*,16,197,83*,-5
O=C(C[C@@H]1CC[C@@H]2[C@H](COC[C@@H](O)CN2Cc2cccc(Cl)c2)O1)N1CCOCC1,/,5,/,/,/,/,/,/
O=C(C1CCC1)N1C[C@@H]2[C@H](c3ccccc31)[C@@H](CO)N2C(=O)Cc1ccccn1,/,5,/,/,/,/,/,/
CCS(=O)(=O)Nc1ccc2c(c1)C(=O)N(C)[C@H]1CC[C@@H](CC(=O)Nc3ccccc3)O[C@@H]1CO2,/,-2,/,/,/,/,/,/
O=[N+]([O-])c1ccc(N2CCN(C(=S)c3cccc([N+](=O)[O-])c3)CC2)cc1,1,/,-3,66*,5,-12,70*,-2
Cc1cc(-c2n[nH]c(=S)n2/N=C/c2cccs2)n[nH]1,-2,/,-14,60*,2,-19,92*,-5
CCOC(=O)C1CCCN(C(=O)Cn2cnc3c2c(=O)n(C)c(=O)n3C)C1 (centres undefined),3,-6,-5,4,3,-16,/,/
C[C@@H]1CN([C@@H](C)CO)C(=O)c2cccc(NC(=O)Nc3ccc(F)cc3)c2O[C@H]1CN(C)C(=O)NC1CCCCC1,/,-20,/,/,/,/,/,/
